Experiments:
[1] = species on record: Mus musculus; assay: Serum estradiol level in nonestrus mouse BALB/c cell line; (n=3)
[2] = species on record: Mus musculus; assay: Serum estradiol level in estrus estrogen receptor beta mouse; (n=3); type: functional, organism-based
In short: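 Serum was collected and sent to an outside laboratory for radioimmunoassay using reagents intended for human serum. […] Results are in pg/mL as mean ± SD, with three samples per mouse.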

`C[C@]12CC[C@@H]3c4ccc(O)cc4CC[C@H]3[C@@H]1CC[C@@H]2O` showed a Level [1] of 28.7 pg/mL and a Level [2] of 43.8 pg/mL.

From ChEMBL document CHEMBL1141109, “Synthesis of an estrogen receptor beta-selective radioligand: 5-[18F]fluoro-(2R,3S)-2,3-bis(4-hydroxyphenyl)pentanenitrile and comparison of in vivo distribution with 16alpha-[18F]fluoro-17beta-estradiol” (J Med Chem, 2005)
